# Screens from PubChem.
# Kir21 block: inhibitors of mouse Kir2.1 inward-rectifier potassium channel; B-score at 10 µM; Inward rectifier potassium channel 2 (Mus musculus), P35561; HEK293-Kir2.1, FluxOR thallium flux fluorescence; stronger effect = lower value; 0.85% of 310,000 active;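 active = fluorescence ratio B-score at or below minus 3 SD of library scores, with starting-brightness B-score within 2 SD, cut at about -4.2 in these data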;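 note: channel flux triggered by added potassium and thallium sulfate stimulus; B-score of peak minus minimum fluorescence over baseline after thallium stimulus; more negative B-score means stronger Kir2.1 block with less thallium influx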
# KCNK3 block: human KCNK3 channel inhibitors, primary screen, CHO cells, FluxOR thallium flux, B-score | AID 602410, 2012 | Potassium channel subfamily K member 3 (Homo sapiens), O14649 | FluxOR fluorescence; stronger effect = lower value | B-score at 10 µM | 0.84% of 340,000 active;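 active = B-score under library mean minus 4 SD, starting fluorescence ratio at most library mean plus 5 SD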;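 note: more negative B-score means stronger inhibition of thallium flux through KCNK3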
# KCNK9 inh: KCNK9 potassium channel inhibitors, primary screen, HEK293 cells, thallium flux | Potassium channel subfamily K member 9 (Homo sapiens), Q9NPC2 | FluxOR thallium flux fluorescence; stronger effect = lower value | B-score at 10 µM | 1.2% of 310,000 active;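 active = ratio B-score over 3 SD below the library mean, with starting fluorescence within 5 SD of its mean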;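 note: negative B-score means less thallium flux so channel inhibition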
# Target sequence (Q9NPC2 whole entry, looked up): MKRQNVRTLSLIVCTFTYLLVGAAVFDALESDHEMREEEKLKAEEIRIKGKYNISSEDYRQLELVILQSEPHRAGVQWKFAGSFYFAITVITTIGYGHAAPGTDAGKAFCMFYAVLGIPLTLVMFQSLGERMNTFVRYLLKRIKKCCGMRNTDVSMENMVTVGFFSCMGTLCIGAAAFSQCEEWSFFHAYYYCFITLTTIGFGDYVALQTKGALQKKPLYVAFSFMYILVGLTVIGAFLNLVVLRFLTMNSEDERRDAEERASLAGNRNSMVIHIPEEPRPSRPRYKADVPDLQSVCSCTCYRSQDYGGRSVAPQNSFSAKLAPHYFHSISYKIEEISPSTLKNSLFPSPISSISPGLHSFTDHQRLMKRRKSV
# hERG rescue: hERG rescue from dofetilide block, primary screen, cell-based, CHO-hERG, FluxOR thallium flux, dofetilide IC70; 0.51% of 310,000 active; AID 1511, 2009; Voltage-gated inwardly rectifying potassium channel KCNH2 (Homo sapiens), Q12809; dofetilide IC70 present; activation (rescue from dofetilide block), less the hit threshold, % at 10 µM;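 active = activation above the mean of controls blocked by dofetilide plus 5 SD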;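 note: thallium influx through hERG after potassium depolarization seen as dye fluorescence rise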
# KCNQ1 pot: potentiators or activators of KCNQ1 channel, primary screen, cell-based, thallium flux, high-throughput. Potassium voltage-gated channel subfamily KQT member 1 (Homo sapiens), P51787. CHO-K1 KCNQ1, thallium flux FluxOR fluorescence; stronger effect = higher value. B-score at 10 µM. 0.35% of 310,000 active;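 active = fluorescence ratio B-score, a plate-corrected score, at least three library SD, with initial intensity B-score within 5 SD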
#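 Material: CHO-K1 cells stably expressing KCNQ1. Medium: assay buffer for compound exposure, DMSO matched across wells. Reagent: K+/Tl+ depolarizing stimulus. Compound dosing: single-concentration screen. Times: 37 °C overnight plating, 90-min dark dye load, 20-min compound pretreatment. Technique: FluxOR Tl+ flux fluorescence.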
# KCNQ1 block: inhibitors of human KCNQ1 channel, primary screen, cell-based, thallium flux, high-throughput; CHO-K1 KCNQ1, FluxOR thallium flux fluorescence; stronger effect = higher value; 1.3% of 310,000 active; B-score at 10 µM; AID 2642, 2010; Potassium voltage-gated channel subfamily KQT member 1 (Homo sapiens), P51787;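 active = compounds whose thallium flux B-score, printed positive for inhibition, exceeds three library SD while starting fluorescence stays within three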;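 note: channel opened by potassium depolarization with thallium stimulus after 20 min compound exposure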
# KCNK9 inh conf: KCNK9 potassium channel inhibitors, confirmation, HEK293 cells, thallium flux, duplicate. shares compounds with KCNK9 inh. FluxOR thallium flux fluorescence. inhibition, % at 10 µM. 43% of 4,900 active;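 active = thallium signal inhibited by more than 5 SD of the compound-free buffer control wells, on both duplicate plates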
# Kir21 sel: mouse Kir2.1 channel inhibition, confirmation, selectivity assay for KCNK9 modulator project, cell-based, HEK293, thallium flux | AID 492993, 2010 | Kir2.1 cells, FluxOR thallium flux fluorescence | inhibition, % at 10 µM | shares compounds with KCNK9 inh | 4% of 4,900 active;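 active = thallium signal drop more than 5 SD beyond the mean of the no-compound control wells, seen in both duplicate plates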;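 note: signal is fluorescence rise after thallium addition divided by baseline fluorescence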
# HEK293 Tl ctr: thallium flux in non-induced HEK293 cells, confirmation, counter-screen for KCNK9 inhibitor project, cell-based, second counter screen, non-induced KCNK9-HEK293; shares compounds with KCNK9 inh; FluxOR thallium flux; inhibition, % at 10 µM; 40% of 4,900 active; AID 492997, 2010;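 active = thallium signal drop beyond 5 SD of the untreated control mean, on both duplicate plates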
# Numbers stand for hits; – = inactive; · = no result given. Rows were chosen to be rich in hits. Some 3.7% of all compounds tested hit in one or more screens of this group.
SMILES,Kir21 block,KCNK3 block,KCNK9 inh,hERG rescue,KCNQ1 pot,KCNQ1 block,KCNK9 inh conf,Kir21 sel,HEK293 Tl ctr
CC1(C)C2CC=C(/C=N/NC(=S)NCCc3ccccc3)C1C2 (stereo not drawn),–,–,–,–,–,–,–,–,–
COc1cc(OC)nc(Oc2ccccc2C(=O)Oc2ccc(Cl)cc2)n1,–,–,-9,–,–,–,44%,–,39%
CCN1C[C@@H]2[C@@H]3C(=O)N(Cc4ccccc4)C(=O)[C@@H]3[C@](Cc3ccccc3)(C(=O)OC)N2C1=NC,·,–,·,·,·,·,·,·,·
O=C(CCS(=O)(=O)c1ccc(Cl)cc1)NCCc1c[nH]c2ccccc12,–,–,–,–,–,–,·,·,·
Cc1noc(C)c1C(=O)N(CC(=O)Nc1ccccc1Br)Cc1ccco1,·,–,·,·,·,·,·,·,·
COc1cccc(CN(C)C(=O)c2cc(COc3c(F)cccc3F)on2)c1,–,–,–,–,–,–,–,–,–
O=C(CSc1ncn[nH]1)N1N=C2/C(=C/c3ccccc3)CCCC2C1c1ccccc1 (stereo not drawn),–,–,-12.3,–,–,–,52.5%,–,33.0%
NC(=O)SCC(=O)Nc1cccc(Cl)c1,–,–,-10,–,–,–,58%,–,36%
NC(=O)C1Cc2ccccc2CN1C(=O)c1cc(C2CC2)nn1-c1ccccc1 (stereo not drawn),·,–,·,·,·,·,·,·,·
Cc1cccc(CSc2nc(N)c(C#N)c(-c3cccs3)c2C#N)c1,–,–,-8.5,–,–,–,48%,–,46%
CCC(=O)c1ccc(OCC(O)CNC(C)c2ccccc2)cc1 (stereo not drawn),–,–,–,–,–,–,·,·,·
COc1cc(/C=N/NC(=O)Nc2ccccc2)ccc1OC(C)=O,–,–,–,–,–,–,·,·,·
O=C(c1ccc(-c2cccc(C(F)(F)F)c2)o1)N1CCCC(C(F)(F)F)C1 (stereo not drawn),–,–,–,–,–,–,·,·,·
Cc1cccc(C)c1OCc1cc(C(=O)N2CCN(c3ccc(F)cc3)CC2)no1,–,–,–,–,–,–,·,·,·
COc1ccc2[nH]c(C)c(CCN(Cc3cccs3)C(=S)Nc3cccc(F)c3)c2c1,–,-12,-14,–,–,–,55%,–,31%
O=C(c1ccc(F)cc1)N1CCCC(c2ccccc2)C1 (stereo not drawn),–,–,-8.8,–,–,–,36%,–,–
Cc1cc(C)nc(NC(=NCCc2c[nH]c3ccccc23)NC(=O)C(C)(C)C)n1,–,–,–,–,–,–,·,·,·
COC(=O)c1ccc(C(=O)OC)c(NC(=O)CN(C)Cc2ccccc2)c1,–,–,-11.3,–,–,–,71.0%,–,36.0%
CN(Cc1ccccc1)C(=O)COc1ccc(Br)cc1Cl,–,–,-12,–,–,–,37%,–,30%
COc1ccc(NC(=O)NCCN2CCc3ccccc3C2)cc1,–,–,–,–,–,–,·,·,·
COc1ccc(OC)c(NC(=S)N(CCc2c(C)[nH]c3ccccc23)Cc2cccs2)c1,–,–,-9.1,–,–,–,32%,–,31%
Clc1ccc(/C=N/c2c(-c3ccco3)nc3ccccn23)cc1,–,–,–,–,–,–,·,·,·
O=C(NC1CCCCCC1)c1cc(S(=O)(=O)N2CCC3(CC2)OCCO3)ccc1F,–,–,–,–,–,–,–,–,–
COC(=O)c1ccccc1CON1C(=O)C(C)(C)N(OCc2ccccc2C(=O)OC)C(=O)C1(C)C,–,–,–,–,–,–,–,–,–
CCOc1cc(CN2CCCC(C(=O)c3cccc(C(F)(F)F)c3)C2)ccc1O (stereo not drawn),–,–,–,–,–,–,–,–,–
SMILES,Kir21 block,KCNK3 block,KCNK9 inh,hERG rescue,KCNQ1 pot,KCNQ1 block,KCNK9 inh conf,Kir21 sel,HEK293 Tl ctr
Cc1cccc(N(C(=O)c2csnn2)C(C(=O)NC2CCCCC2)c2ccccn2)c1C (stereo not drawn),–,–,–,–,–,–,·,·,·
CCOc1ccc(NC2=C(Cl)C(=O)N(C3CCCCC3)C2=O)cc1,–,–,–,–,–,–,·,·,·
O=C(/C=C/c1cccc([N+](=O)[O-])c1)c1ccc([N+](=O)[O-])o1,–,–,–,–,–,–,·,·,·
CC1c2cc3c(cc2CCN1C(=O)c1ccc(Cl)cc1)OCCCO3 (stereo not drawn),–,–,-9.9,–,–,–,56.5%,–,29.0%
Cc1c(N2C(=O)/C(=C\c3cccc4ccccc34)SC2=S)c(=O)n(-c2ccccc2)n1C,–,-9.4,–,–,–,–,–,–,–
CNc1nnc(CSc2nc(C)cc(C)n2)s1,–,–,–,–,–,–,36%,–,–
Cc1cc(C)nc(N/C(=N\S(=O)(=O)Cc2ccccc2)Nc2ccc(F)c(Cl)c2)n1,–,–,-12.8,–,–,–,–,–,–
CCN1C(=O)/C(=C\c2ccncc2)SC1=Nc1ccc(C)c(C)c1,–,–,–,–,–,–,–,–,–
COc1ccc(C)cc1NC(=O)C(OC(=O)c1cnccn1)c1ccccc1 (stereo not drawn),–,–,–,–,–,–,·,·,·
C=CCSc1nc(-c2ccc(OC)cc2)c(C#N)c(=O)n1CC=C,–,–,-8.73,–,–,–,–,–,–
CCc1ccc(NC(=O)c2ccc(C3SCC(=O)N3CCc3ccccc3)cc2)cc1 (stereo not drawn),–,–,–,–,–,–,–,–,–
N#CC1=C2SCN(c3ccccc3)CN2C(=O)CC1c1c(Cl)cccc1Cl (stereo not drawn),–,–,–,–,–,–,–,–,–
COc1cccc(OCc2cc(C(=O)N3CCN(C)C(c4ccccc4)C3)no2)c1 (stereo not drawn),–,–,–,–,–,–,–,–,–
COc1ccc(NC(=O)CS(=O)(=O)c2cn(CC(=O)N3CCCC3)c3ccccc23)c(OC)c1,–,–,–,–,–,–,·,·,·
COc1ccc(CC2(C)OC(c3ccc(Cl)cc3)=NN2C(C)=O)cc1 (stereo not drawn),–,–,–,–,–,–,–,–,–
O=C(Nc1ccc(Cl)cc1)Nc1ccc(Br)cn1,–,–,–,–,–,–,·,·,·
